Source: ChEMBL document CHEMBL1142895, “Discovery of a new insecticide lead by optimizing a target-diverse scaffold: tetrazolinone derivatives” (2007)
Activity calls are given as the source filed them. No cut-off for these calls is given here.

Key:
Triticum aestivum [1] = assay: Inhibition of root growth of Triticum aestivum at 100 mg/L; assay type: functional
How it was run: (§1)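 Seeds of each species were grown in Petri dishes with 10 seeds per dish, at 28 °C, 70–80% RH, 16:8 h light:dark photoperiod and 3000 lx light for 5 days. Root and stem lengths were measured for the 10 seeds and averaged. Each test and its controls were run in three replicates, and the data were given probit analysis.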

Cucumis sativus [2] = assay: Inhibition of stem growth of Cucumis sativus at 100 mg/L; assay type: functional; how it was run: as §1
Sorghum bicolor [3] = assay: Herbicidal activity against Sorghum bicolor at 450 g ai/ha in greenhouse in vivo test; assay type: functional, organism-based
Aphis = assay: Insecticidal activity against Aphis medicagini at 250 mg/L; assay type: functional
How it was run: (§2)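 Groups of 10 of each species were placed in glass Petri dishes and sprayed with test solution using a Potter sprayer. After air-drying, they were held under normal rearing conditions. Mortality at 72 h was taken from the number and size of live larvae relative to untreated controls.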

Radish [4] = assay: Herbicidal activity against Raphanus sativus at 450 g ai/ha in greenhouse in vivo test; assay type: functional, organism-based
Echinochloa crus-galli [5] = assay: Herbicidal activity against Echinochloa crus-galli at 450 g ai/ha in greenhouse in vivo test; assay type: functional, organism-based
Triticum aestivum [6] = assay: Inhibition of stem growth of Triticum aestivum at 100 mg/L; assay type: functional; how it was run: as §1
Sorghum bicolor [7] = assay: Inhibition of stem growth of Sorghum bicolor at 100 mg/L; assay type: functional; how it was run: as §1
Echinochloa crus-galli [8] = assay: Inhibition of root growth of Echinochloa crus-galli at 100 mg/L; assay type: functional; how it was run: as §1
Radish [9] = assay: Inhibition of stem growth of Raphanus sativus at 100 mg/L; assay type: functional; how it was run: as §1
Cucumis sativus [10] = assay: Inhibition of root growth of Cucumis sativus at 100 mg/L; assay type: functional; how it was run: as §1
[11] = test system: Brassica rapa subsp. oleifera; assay: Inhibition of root growth of Brassica campestris at 100 mg/L; assay type: functional; how it was run: as §1
[12] = test system: Brassica rapa subsp. oleifera; assay: Inhibition of stem growth of Brassica campestris at 100 mg/L; assay type: functional; how it was run: as §1
Cucumis sativus [13] = assay: Herbicidal activity against Cucumis sativus at 450 g ai/ha in greenhouse in vivo test; assay type: functional, organism-based
Echinochloa crus-galli [14] = assay: Inhibition of stem growth of Echinochloa crus-galli at 100 mg/L; assay type: functional; how it was run: as §1
[15] = test system: Brassica rapa subsp. oleifera; assay: Herbicidal activity against Brassica campestris at 450 g ai/ha in greenhouse in vivo test; assay type: functional, organism-based
Tetranychus cinnabarinus = assay: Insecticidal activity against Tetranychus cinnabarinus at 250 mg/L; assay type: functional; how it was run: as §2
Triticum aestivum [16] = assay: Herbicidal activity against Triticum aestivum at 450 g ai/ha in greenhouse in vivo test; assay type: functional, organism-based
Sorghum bicolor [17] = assay: Inhibition of root growth of Sorghum bicolor at 100 mg/L; assay type: functional; how it was run: as §1
Radish [18] = assay: Inhibition of root growth of Raphanus sativus at 100 mg/L; assay type: functional; how it was run: as §1

| Compound | inhibition at 100 µg/mL (Triticum aestivum [1]) | inhibition at 100 µg/mL (Cucumis sativus [2]) | Activity (Sorghum bicolor [3]) | Activity (Aphis) | Activity (Radish [4]) | Activity (Echinochloa crus-galli [5]) | inhibition at 100 µg/mL (Triticum aestivum [6]) | inhibition at 100 µg/mL (Sorghum bicolor [7]) | inhibition at 100 µg/mL (Echinochloa crus-galli [8]) | inhibition at 100 µg/mL (Radish [9]) | inhibition at 100 µg/mL (Cucumis sativus [10]) | inhibition at 100 µg/mL [11] | inhibition at 100 µg/mL [12] | Activity (Cucumis sativus [13]) | inhibition at 100 µg/mL (Echinochloa crus-galli [14]) | Activity [15] | Activity (Tetranychus cinnabarinus) | Activity (Triticum aestivum [16]) | inhibition at 100 µg/mL (Sorghum bicolor [17]) | inhibition at 100 µg/mL (Radish [18]) |
| --- | --- | --- | --- | --- | --- | --- | --- | --- | --- | --- | --- | --- | --- | --- | --- | --- | --- | --- | --- | --- |
| CCSc1nnc(Cn2nnn(-c3ccc(Cl)cc3)c2=O)s1 | 50% | 30% | inactive | 82.5% | inactive | inactive | 40% | 60% | 60% | 40% | 0% | 60% | 60% | inactive | 70% | inactive | 5.7% | inactive | 70% | 50% |
| O=c1n(Cc2nnc(SCc3cccc(F)c3)s2)nnn1-c1ccc(Cl)cc1 | 40% | 30% | inactive | 0% | inactive | inactive | 70% | 40% | 50% | 50% | 30% | 40% | 0% | inactive | 70% | inactive | 2.9% | inactive | 40% | 50% |
| Cc1ccc(Cn2nnn(-c3ccc(Cl)cc3)c2=O)cc1 | 0% | 0% | inactive | 3.3% | inactive | inactive | 0% | 0% | 0% | 0% | 0% | 0% | 0% | inactive | 0% | inactive | 0% | inactive | 0% | 0% |
| O=c1c(Cn2nnn(-c3ccccc3Cl)c2=O)coc2ccccc12 | 0% | 0% | inactive | 13.3% | inactive | inactive | 30% | 30% | 0% | 30% | 0% | 50% | 30% | inactive | 0% | inactive | 2.9% | inactive | 50% | 50% |
| CCCCCCSc1nnc(Cn2nnn(-c3ccc(Cl)cc3)c2=O)s1 | 0% | 0% | inactive | 0% | inactive | inactive | 30% | 40% | 0% | 30% | 0% | 70% | 40% | inactive | 0% | inactive | 4.3% | inactive | 60% | 40% |
| O=c1n(Cc2ccc(Br)cc2)nnn1-c1ccc(Cl)cc1 | 0% | 0% | inactive | 13.3% | inactive | inactive | 30% | 0% | 0% | 0% | 0% | 0% | 0% | inactive | 0% | inactive | 0% | inactive | 0% | 0% |
| Cc1ccccc1Cn1nnn(-c2ccc(Cl)cc2)c1=O | 0% | 0% | inactive | 21.7% | inactive | inactive | 30% | 0% | 0% | 0% | 0% | 0% | 0% | inactive | 0% | inactive | 2.9% | inactive | 0% | 0% |
